Source: ChEMBL document CHEMBL1140029, “Design of novel histone deacetylase inhibitors” (Bioorg Med Chem Lett, 2007)
pIC50: −log10 of the molar value.

What was measured:
HCT-116 [1] = test: Antiproliferative activity against HCT116 cells after 72 hrs; assay type: functional, cell-based, Homo sapiens; settings: for pIC50: Homo sapiens, HCT-116, 72 h, read-out: IC50
Histone deacetylase 1 = Histone deacetylase 1 (Homo sapiens, UniProt Q13547); test: Inhibition of human HDAC1 expressed in domain of SMRT
Sequence of Histone deacetylase 1 (Q13547 whole entry, the tested form may be a part): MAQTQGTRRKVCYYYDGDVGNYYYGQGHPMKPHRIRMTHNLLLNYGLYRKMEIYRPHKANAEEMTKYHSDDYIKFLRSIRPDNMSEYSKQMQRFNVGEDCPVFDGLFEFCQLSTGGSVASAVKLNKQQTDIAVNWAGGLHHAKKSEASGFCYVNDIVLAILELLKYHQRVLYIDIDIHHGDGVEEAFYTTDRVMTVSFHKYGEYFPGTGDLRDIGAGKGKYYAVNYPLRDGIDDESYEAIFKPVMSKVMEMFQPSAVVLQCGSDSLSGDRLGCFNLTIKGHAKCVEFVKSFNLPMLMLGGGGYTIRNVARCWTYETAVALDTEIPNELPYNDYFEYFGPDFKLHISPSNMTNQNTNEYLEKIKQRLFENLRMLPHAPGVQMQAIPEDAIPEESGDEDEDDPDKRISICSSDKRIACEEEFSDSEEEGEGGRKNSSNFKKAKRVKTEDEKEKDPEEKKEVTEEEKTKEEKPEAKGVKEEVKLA

HCT-116 [2] = test: Antiproliferative activity against HCT116 cells after 96 hrs; assay type: functional, cell-based; settings: Homo sapiens, HCT-116, 96 h
Histone deacetylase 2 = Histone deacetylase 2 (Homo sapiens, UniProt Q92769); test: Inhibition of human HDAC2 expressed in domain of SMRT
Sequence of Histone deacetylase 2 (Q92769 whole entry, the tested form may be a part): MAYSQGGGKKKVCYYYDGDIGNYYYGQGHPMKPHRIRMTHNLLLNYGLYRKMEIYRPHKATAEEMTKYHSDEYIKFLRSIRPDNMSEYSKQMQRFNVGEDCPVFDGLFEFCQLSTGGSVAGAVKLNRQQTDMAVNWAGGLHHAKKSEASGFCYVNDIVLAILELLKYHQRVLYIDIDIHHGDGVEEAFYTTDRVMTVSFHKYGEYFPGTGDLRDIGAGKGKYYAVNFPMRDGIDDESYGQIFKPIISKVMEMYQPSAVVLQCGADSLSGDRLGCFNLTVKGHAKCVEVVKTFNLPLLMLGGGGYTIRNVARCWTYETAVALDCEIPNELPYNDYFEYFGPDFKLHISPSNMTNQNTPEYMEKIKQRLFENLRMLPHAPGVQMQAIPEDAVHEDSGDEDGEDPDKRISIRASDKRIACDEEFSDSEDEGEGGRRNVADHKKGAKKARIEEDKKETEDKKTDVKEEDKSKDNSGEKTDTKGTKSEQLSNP

Histone deacetylase 3 = Histone deacetylase 3 (Homo sapiens, UniProt O15379); test: Inhibition of human HDAC3 expressed in domain of SMRT
Sequence of Histone deacetylase 3 (O15379 whole entry, the tested form may be a part): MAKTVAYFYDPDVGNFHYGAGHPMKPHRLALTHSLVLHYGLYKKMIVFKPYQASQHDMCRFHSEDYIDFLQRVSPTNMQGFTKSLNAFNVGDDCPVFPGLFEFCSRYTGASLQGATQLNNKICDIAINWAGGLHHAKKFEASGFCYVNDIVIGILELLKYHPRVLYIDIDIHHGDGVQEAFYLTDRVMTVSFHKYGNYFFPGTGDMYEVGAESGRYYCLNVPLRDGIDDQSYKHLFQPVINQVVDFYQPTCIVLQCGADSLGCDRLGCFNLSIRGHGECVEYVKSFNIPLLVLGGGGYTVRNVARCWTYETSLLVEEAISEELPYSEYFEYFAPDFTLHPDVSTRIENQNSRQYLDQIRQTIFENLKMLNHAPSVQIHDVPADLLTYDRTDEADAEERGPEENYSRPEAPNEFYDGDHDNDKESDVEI
Method in brief: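 C-terminal FLAG-tagged human HDAC3, co-expressed with the SMRT domain, was overexpressed in mammalian cells and purified on anti-FLAG matrix. Enzyme at 1–30 nM final was preincubated with 3× serially diluted inhibitor for 10 min at RT. Fluor-de-Lys substrate was then added for 60 min at 37 °C, followed by developer containing SAHA. Fluorescence was read at Ex 360/Em 460 nm to give IC50.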

[3] = biological target: T1, Protein deacetylase HDAC6 (Homo sapiens, UniProt Q9UBN7); test: Inhibition of human HDAC6
T1 sequence (Q9UBN7 whole entry): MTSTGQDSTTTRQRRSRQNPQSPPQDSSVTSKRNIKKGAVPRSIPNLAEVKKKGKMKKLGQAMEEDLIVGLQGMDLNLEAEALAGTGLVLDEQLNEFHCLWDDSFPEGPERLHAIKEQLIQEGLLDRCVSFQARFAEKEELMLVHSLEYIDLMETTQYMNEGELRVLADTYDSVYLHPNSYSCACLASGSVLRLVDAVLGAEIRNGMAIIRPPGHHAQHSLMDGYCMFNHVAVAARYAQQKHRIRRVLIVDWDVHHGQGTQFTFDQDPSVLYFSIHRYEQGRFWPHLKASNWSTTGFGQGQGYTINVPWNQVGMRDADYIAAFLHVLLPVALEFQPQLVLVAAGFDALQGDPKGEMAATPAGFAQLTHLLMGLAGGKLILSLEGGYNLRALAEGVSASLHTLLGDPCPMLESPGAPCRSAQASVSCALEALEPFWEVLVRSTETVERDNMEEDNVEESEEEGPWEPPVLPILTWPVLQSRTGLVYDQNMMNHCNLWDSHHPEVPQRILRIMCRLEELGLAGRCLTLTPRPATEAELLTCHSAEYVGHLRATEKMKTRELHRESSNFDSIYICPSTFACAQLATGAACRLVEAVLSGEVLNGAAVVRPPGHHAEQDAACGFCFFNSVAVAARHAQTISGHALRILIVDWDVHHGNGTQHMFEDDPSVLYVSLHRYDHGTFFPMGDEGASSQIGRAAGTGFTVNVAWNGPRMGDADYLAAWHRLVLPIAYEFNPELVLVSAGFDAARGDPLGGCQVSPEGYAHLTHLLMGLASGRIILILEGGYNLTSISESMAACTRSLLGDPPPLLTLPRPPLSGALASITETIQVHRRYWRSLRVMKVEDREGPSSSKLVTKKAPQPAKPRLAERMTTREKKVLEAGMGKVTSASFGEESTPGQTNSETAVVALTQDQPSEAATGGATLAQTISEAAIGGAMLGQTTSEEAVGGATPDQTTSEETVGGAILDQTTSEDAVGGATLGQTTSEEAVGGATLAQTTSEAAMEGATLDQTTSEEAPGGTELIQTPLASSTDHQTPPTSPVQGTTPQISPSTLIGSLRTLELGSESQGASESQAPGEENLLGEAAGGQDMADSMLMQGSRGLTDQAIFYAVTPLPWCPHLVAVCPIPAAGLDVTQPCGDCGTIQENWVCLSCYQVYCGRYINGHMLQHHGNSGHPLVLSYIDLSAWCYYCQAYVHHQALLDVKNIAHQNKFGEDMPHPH
Method in brief: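 C-terminal FLAG-tagged human HDAC6 overexpressed in mammalian cells, anti-FLAG affinity-purified, 1–30 nM final. Inhibitor serially diluted 3-fold in DMSO from 10 mM stock, then 20-fold into assay buffer. Enzyme preincubated with compound 10 min at RT. Fluor-de-Lys substrate added, 60 min at 37 °C. Developer containing SAHA added, fluorescence read at Ex 360/Em 460 nm. IC50 reported.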

Histone deacetylase 8 = biological target: T2, Histone deacetylase 8 (Homo sapiens, UniProt Q9BY41); test: Inhibition of human HDAC8
T2 sequence (Q9BY41 whole entry): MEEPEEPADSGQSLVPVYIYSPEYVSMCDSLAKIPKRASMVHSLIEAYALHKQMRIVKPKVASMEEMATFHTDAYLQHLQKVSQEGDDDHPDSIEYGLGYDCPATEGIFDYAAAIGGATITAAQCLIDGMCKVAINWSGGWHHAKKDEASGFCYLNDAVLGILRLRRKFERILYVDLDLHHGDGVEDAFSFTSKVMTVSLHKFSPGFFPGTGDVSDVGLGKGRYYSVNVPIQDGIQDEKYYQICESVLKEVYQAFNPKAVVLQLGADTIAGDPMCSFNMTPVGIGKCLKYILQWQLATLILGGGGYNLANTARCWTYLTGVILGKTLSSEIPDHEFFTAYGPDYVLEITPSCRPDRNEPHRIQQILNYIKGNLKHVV
Method in brief: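 HDAC8 came from the Institute for Research in Molecular Biology, Pomezia, and was used at 1–30 nM final. It was preincubated with 3× serially diluted inhibitor for 10 min at RT. Fluor-de-Lys HDAC8 substrate was added for 15 min at 37 °C, then HDAC8 developer containing SAHA. Fluorescence was read at Ex 360/Em 460 nm to give IC50.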

[4] = Plasma clearance in rat at 2.0 mg/kg, iv; assay type: ADME, organism-based; parameters: dose 2 mg/kg, route intravenous
[5] = Plasma clearance in dog at 0.6 mg/kg, iv; assay type: ADME, organism-based, Canis lupus familiaris; parameters: dose 0.6 mg/kg, route intravenous
[6] = Plasma clearance in rhesus monkey at 1.0 mg/kg, iv; assay type: ADME, organism-based, Macaca mulatta; parameters: dose 1 mg/kg, route intravenous
[7] = Volume of distribution in dog at 0.6 mg/kg, iv; assay type: ADME, organism-based, Canis lupus familiaris; parameters: dose 0.6 mg/kg, route intravenous; settings: in vivo
[8] = Volume of distribution in rat at 2.0 mg/kg, iv; assay type: ADME, organism-based; parameters: dose 2 mg/kg, route intravenous; settings: in vivo
[9] = Volume of distribution in rhesus monkey at 1.0 mg/kg, iv; assay type: ADME, organism-based, Macaca mulatta; parameters: dose 1 mg/kg, route intravenous; settings: in vivo
[10] = Bioavailability in rat at 4.0 mg/kg, po; assay type: ADME, organism-based; settings: in vivo
[11] = Bioavailability in dog at 1.2 mg/kg, po; assay type: ADME, organism-based, Canis lupus familiaris; settings: in vivo
[12] = Bioavailability in rhesus monkey at 2.0 mg/kg, po; assay type: ADME, organism-based, Macaca mulatta; settings: in vivo
[13] = Half life in rat at 4.0 mg/kg, po; assay type: ADME, organism-based; parameters: dose 4 mg/kg, route oral; settings: in vivo
[14] = Half life in dog at 1.2 mg/kg, po; assay type: ADME, organism-based, Canis lupus familiaris; parameters: dose 1.2 mg/kg, route oral; settings: in vivo
[15] = Half life in rhesus monkey at 2.0 mg/kg, po; assay type: ADME, organism-based, Macaca mulatta; parameters: dose 2 mg/kg, route oral; settings: in vivo

| pIC50 (HCT-116 [1]) | pIC50 (Histone deacetylase 1) | Compound | other results |
| --- | --- | --- | --- |
| 6.22 | 6.70 | Nc1ccccc1NC(=O)c1ccc(C(C(=O)NCc2ccccc2)C(=O)NCc2ccccc2)cc1 | – |
| – | 8.30 | O=C(NO)c1ccc(C(C(=O)Nc2ccccc2)C(=O)Nc2ccccc2)cc1 | – |
| – | 5.14 | CN(C(=O)C(C(=O)N(C)c1ccccc1)c1ccc(C(=O)Nc2ccccc2N)cc1)c1ccccc1 | IC50 (HCT-116 [1]; hct-116): Not Active |
| 6.37 | 7.32 | Nc1ccccc1NC(=O)c1ccc(C(F)(C(=O)Nc2ccccc2)C(=O)Nc2ccccc2)cc1 | – |
| 6.01 | 6.64 | Nc1ccccc1NC(=O)c1ccc(C(C(=O)NCCCc2ccccc2)C(=O)NCCCc2ccccc2)cc1 | – |
| 6.24 | 7.33 | Nc1ccccc1NC(=O)c1ccc(CC(C(=O)Nc2ccccc2)C(=O)Nc2ccccc2)cc1 | – |
| 5.94 | 6.71 | CN(C(=O)C(C(=O)Nc1ccccc1)c1ccc(C(=O)Nc2ccccc2N)cc1)c1ccccc1 (stereo unspecified) | – |
| 6.11 | 7.03 | Nc1ccccc1NC(=O)c1ccc(C(O)(C(=O)Nc2ccccc2)C(=O)Nc2ccccc2)cc1 | – |
| 5.67 | 6.70 | CC(C(=O)Nc1ccccc1)(C(=O)Nc1ccccc1)c1ccc(C(=O)Nc2ccccc2N)cc1 | – |
| 5.60 | 6.70 | CC(Cc1ccc(C(=O)Nc2ccccc2N)cc1)(C(=O)Nc1ccccc1)C(=O)Nc1ccccc1 | – |

The next lines start with the molecule.

| Compound | pIC50 (HCT-116 [1]) | pIC50 (Histone deacetylase 1) | other results |
| --- | --- | --- | --- |
| CC(=O)NO [ACETOHYDROXAMIC ACID] | – | 3.20 | – |
| Nc1ccccc1NC(=O)c1ccc(C(C(=O)Nc2cccc(F)c2)C(=O)Nc2cccc(F)c2)cc1 | 6.22 | 7.25 | – |
| N#Cc1cccc(NC(=O)C(C(=O)Nc2cccc(C#N)c2)c2ccc(C(=O)Nc3ccccc3N)cc2)c1 | – | 7.47 | pIC50 (HCT-116 [2]): 6.30 |
| Nc1ccccc1NC(=O)c1ccc(C(C(=O)Nc2ccc3c(c2)OCCO3)C(=O)Nc2ccc3c(c2)OCCO3)cc1 | 6.66 | 7.68 | – |
| O=C(NO)c1ccccc1 [BENZOHYDROXAMATE] | – | 4.70 | – |
| COc1ccccc1NC(=O)C(C(=O)Nc1ccccc1OC)c1ccc(C(=O)Nc2ccccc2N)cc1 | 6.40 | 7.33 | – |
| Nc1ccccc1NC(=O)c1ccc(C(C(=O)Nc2ccccc2)C(=O)Nc2ccccc2)cc1 | 6.77 | 7.44 | pIC50 (Histone deacetylase 2): 6.50; pIC50 (Histone deacetylase 3): 6.16; pIC50 [3]: < 5.00; pIC50 (Histone deacetylase 8): < 5.00; clearance [4]: 55 mL/min/kg; clearance [5]: 3 mL/min/kg; clearance [6]: 12 mL/min/kg; Vd [7]: 1.8 L/kg; Vd [8]: 12 L/kg; Vd [9]: 1.7 L/kg; bioavailability [10]: 88%; bioavailability [11]: 88%; bioavailability [12]: 27%; half-life [13]: 3.8 h; half-life [14]: 8.5 h; half-life [15]: 10.4 h |
| COc1cccc(NC(=O)C(C(=O)Nc2cccc(OC)c2)c2ccc(C(=O)Nc3ccccc3N)cc2)c1 | 6.42 | 7.46 | – |
| CC(C)(C)c1ccc(C(=O)NO)cc1 | – | 6.15 | – |
| Nc1ccccc1NC(=O)c1ccc(C(C(=O)Nc2cccc3cccnc23)C(=O)Nc2cccc3cccnc23)cc1 | 5.92 | 6.99 | – |
| Nc1ccccc1NC(=O)c1ccc(C(C(=O)Nc2cccc(N3CCOCC3)c2)C(=O)Nc2cccc(N3CCOCC3)c2)cc1 | 6.27 | 7.35 | – |
| Nc1ccccc1NC(=O)c1ccc(C(C(=O)Nc2ccc(F)cc2)C(=O)Nc2ccc(F)cc2)cc1 | – | 7.20 | pIC50 (HCT-116 [2]): 6.65 |
